Reference: ChEMBL document CHEMBL5034016 (J Med Chem, 2021)
Each block holds one compound with its values, some of them ahead of it.

Key:
[1] = Selectivity index, ratio of CC50 for human RD cells to EC50 for antiviral activity against Enterovirus A71 infected in human RD cells; assay type: toxicity, cell-based; details: read-out: Ratio CC50/EC50
[2] = system: Human immunodeficiency virus 2; test: Anti-HIV activity against HIV-2 ROD infected in human MT4 cells assessed as reduction in virus-indued cytopathic effect preincubated with cells for 30 mins followed by viral infection and measured after 5 days by MTS assay; assay type: functional, organism-based; details: Human immunodeficiency virus 2, ROD
Outline: (§1)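 MT-4 cells (1×10^6 cells/mL) were preincubated with compound for 30 min at 37 °C, then infected with cell-line-adapted NL4.3 or ROD dosed by TCID50 of the stock. After 5 days, CPE was scored microscopically and EC50 calculated from MTS/PES reduction (A490). Mean ± SD of at least three independent experiments.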

[3] = Cytotoxicity against human MT4 cells assessed as reduction in cell viability measured after 5 days by MTS/PES assay; assay type: cell-based; details: time 5 day
Outline: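 Uninfected MT-4 cells were exposed to compound for 5 days. Viability was read by MTS/PES (A490, formazan proportional to living cells). […] Mean ± SD of at least three independent experiments.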

[4] = system: Enterovirus A71; test: Antiviral activity against Enterovirus A71 BrCr infected in human RD cells assessed as reduction in virus-induced cytopathic effect incubated for 3 days by MTS/PMS assay; assay type: functional, organism-based; details: Enterovirus A, 72 h
[5] = system: Human immunodeficiency virus 1; test: Anti-HIV activity against HIV-1 NL4.3 infected in human MT4 cells assessed as reduction in virus-indued cytopathic effect preincubated with cells for 30 mins followed by viral infection and measured after 5 days by MTS assay; assay type: functional, organism-based; details: Human immunodeficiency virus 1, NL4.3, MT4; outline: as §1
[6] = Cytotoxicity against human RD cells assessed as reduction in cell viability measured after 3 days by MTS/PMS assay; assay type: cell-based; details: time 3 day
Outline: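 Uninfected RD cells were treated with serial compound dilutions in the same 3-day setup as the antiviral assay. […] Multiple dose–response curves (>2) from >1 independent experiments.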

[7] = system: Human immunodeficiency virus 1; test: Anti-HIV activity against HIV-1 NL4.3 infected in PHA-stimulated human PBMC expressing CXCR-4 assessed as inhibition of virus-indued cytopathogenic effect measured after 10 days by ELISA; assay type: functional, organism-based; details: Human immunodeficiency virus 1, NL4.3, PBMC, 240 h
[8] = system: Human immunodeficiency virus 1; test: Anti-HIV activity against HIV-1 Ba-L infected in PHA-stimulated PBMC expressing CCR5 assessed as inhibition of virus-indued cytopathogenic effect measured after 10 days by ELISA; assay type: functional, organism-based; details: Human immunodeficiency virus 1, Ba-L, 240 h
[9] = system: Enterovirus; test: Antiviral activity against Enterovirus A71 harbouring VP1 P246S mutant infected in human RD cells assessed as reduction in virus induced cytopathic effect incubated for 3 days by MTS/PMS assay; assay type: functional, organism-based
[10] = system: Enterovirus; test: Antiviral activity against Enterovirus A71 harbouring VP1 S184T mutant infected in human RD cells assessed as reduction in virus induced cytopathic effect incubated for 3 days by MTS/PMS assay; assay type: functional, organism-based
[11] = system: Enterovirus; test: Antiviral activity against Enterovirus A71 harbouring VP1 S184T/P246S double mutant infected in human RD cells assessed as reduction in virus induced cytopathic effect incubated for 3 days by MTS/PMS assay; assay type: functional, organism-based
[12] = system: Human immunodeficiency virus 1; test: Inhibition of HIV-1 gp120 interaction with human CD4 assessed as inhibition of viral entry at 156 to […] by SPR analysis; details: dose lower […], dose upper […]
[13] = Inhibition of human mAb clone 2G12 binding to HIV1 gp120 expressed in human MT4 cells by flow cytometry analysis; assay type: cell-based, Human immunodeficiency virus 1
[14] = Inhibition of mouse mAb clone 9284 binding to HIV1 gp120 expressed in human MT4 cells by flow cytometry analysis; assay type: cell-based, Human immunodeficiency virus 1
[15] = Inhibition of human mAb clone 447-52D binding to HIV1 gp120 expressed in human MT4 cells by flow cytometry analysis; assay type: cell-based, Human immunodeficiency virus 1
[16] = Inhibition of mouse mAb clone 9305 binding to HIV1 gp120 expressed in human MT4 cells by flow cytometry analysis; assay type: cell-based, Human immunodeficiency virus 1
[17] = system: rhinovirus A2; test: Antiviral activity against Human rhinovirus 2 infected in HeLa cells assessed as reduction in virus induced cytopathic effect; assay type: functional, organism-based; details: Rhinovirus A
[18] = system: rhinovirus B14; test: Antiviral activity against Human rhinovirus 14 infected in HeLa cells assessed as reduction in virus induced cytopathic effect; assay type: functional, organism-based; details: Rhinovirus B
[19] = system: Human immunodeficiency virus 1; test: Potency index, ratio of AL-471 Kd to test compound Kd for binding affinity to CM5 sensor chip immobilized recombinant HIV-1 gp120 at 12.5 to 0.1 uM measured for 4 mins by SPR analysis; details: dose 12.5-0.1 µM
[20] = system: Human immunodeficiency virus 1; test: Inhibition of HIV-1 gp120 interaction with human CD4 assessed as fold change in inhibition of viral entry at 10 to 40 nM by SPR analysis relative to AL-471; details: dose 10-40 nM
Outline: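 His-CD4 at 2 μg/mL captured on a NiCl2-activated chip channel, with a reference channel alongside. 25 nM gp120 premixed with compound, 10 000 to 10 nM in fourfold steps, injected 2 min over both channels. Surface regenerated with 350 mM EDTA. Binding % from maximum response at injection end versus gp120 alone. Triplicate experiments.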

[21] = system: Human immunodeficiency virus 1; test: Inhibition of HIV-1 gp120 interaction with human CD4 assessed as inhibition of viral entry at 10 to 40 nM by SPR analysis relative to control; details: dose 10-40 nM
Outline: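 His-CD4 (2 μg/mL) was captured on a Ni-chelated chip (0.5 mM NiCl2 activation). 25 nM gp120 premixed with compound (10 000 to 10 nM, fourfold steps) was injected for 2 min over reference and analysis channels. Binding % used the maximum response at end of injection relative to 25 nM gp120 alone. Regeneration was with 350 mM EDTA. Run in triplicate.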

[22] = system: Human immunodeficiency virus 1; test: Potency index, ratio of AL-471 EC50 to test compound EC50 for anti-HIV activity against HIV-1 NL4.3 infected in human MT4 cells assessed as reduction in virus-indued cytopathic effect preincubated with cells for 30 mins followed by viral infection and measured after 5 days by MTS assay; assay type: functional; details: time 120.5 hrs
[23] = system: Human immunodeficiency virus 1; test: Binding affinity to CM5 sensor chip immobilized recombinant HIV-1 gp120 assessed as association constant at 12.5 to 0.1 uM by SPR analysis; details: dose 12.5-0.1 µM

Compound: O=C(CCOCC(COCCC(=O)NC(Cc1c[nH]c2c(-c3cc(C(=O)O)cc(C(=O)O)c3)cccc12)C(=O)O)(COCCC(=O)NC(Cc1c[nH]c2c(-c3cc(C(=O)O)cc(C(=O)O)c3)cccc12)C(=O)O)COCCC(=O)NC(Cc1c[nH]c2c(-c3cc(C(=O)O)cc(C(=O)O)c3)cccc12)C(=O)O)NC(Cc1c[nH]c2c(-c3cc(C(=O)O)cc(C(=O)O)c3)cccc12)C(=O)O (configuration not stated)
selectivity ratio [1]: 157

Compound: O=C(CCC(CCC(=O)NC(Cc1c[nH]c2c(-c3ccc(C(=O)O)cc3)cccc12)C(=O)O)(CCC(=O)NC(Cc1c[nH]c2c(-c3ccc(C(=O)O)cc3)cccc12)C(=O)O)[N+](=O)[O-])NC(Cc1c[nH]c2c(-c3ccc(C(=O)O)cc3)cccc12)C(=O)O (configuration not stated)
EC50 [2]: 49.7 µM | CC50 at 120 h [3]: > 100 µM | EC50 [4]: 61.6 µM | EC50 [5]: 12 µM | CC50 at 72 h [6]: > 61 µM | selectivity ratio [1]: 1

Compound: O=C(CCOCC(COCCC(=O)NC(Cc1c[nH]c2c(-c3ccc(C(=O)O)cc3)cccc12)C(=O)O)(COCCC(=O)NC(Cc1c[nH]c2c(-c3ccc(C(=O)O)cc3)cccc12)C(=O)O)COCCC(=O)NC(Cc1c[nH]c2c(-c3ccc(C(=O)O)cc3)cccc12)C(=O)O)NC(Cc1c[nH]c2c(-c3ccc(C(=O)O)cc3)cccc12)C(=O)O (configuration not stated)
selectivity ratio [1]: 60

Compound: CCOC(=O)c1ccc(OCCC2CCN(c3ccc(C)nn3)CC2)cc1 [PIRODAVIR]
selectivity ratio [1]: 333

EC50 [7]: > 1 µM | EC50 [8]: 0.00448 µM
Compound: Cc1nnc(C(C)C)n1[C@H]1C[C@H]2CC[C@@H](C1)N2CC[C@H](NC(=O)C1CCC(F)(F)CC1)c1ccccc1 [MARAVIROC]

Compound: O=C(CCC(CCC(=O)NC(Cc1c[nH]c2c(-c3cc(C(=O)O)cc(C(=O)O)c3)cccc12)C(=O)O)(CCC(=O)NC(Cc1c[nH]c2c(-c3cc(C(=O)O)cc(C(=O)O)c3)cccc12)C(=O)O)[N+](=O)[O-])NC(Cc1c[nH]c2c(-c3cc(C(=O)O)cc(C(=O)O)c3)cccc12)C(=O)O (configuration not stated)
selectivity ratio [1]: 63

Compound: O=C(CCC(CCC(=O)NC(Cc1c(-c2cc(C(=O)O)cc(C(=O)O)c2)[nH]c2ccccc12)C(=O)O)(CCC(=O)NC(Cc1c(-c2cc(C(=O)O)cc(C(=O)O)c2)[nH]c2ccccc12)C(=O)O)[N+](=O)[O-])NC(Cc1c(-c2cc(C(=O)O)cc(C(=O)O)c2)[nH]c2ccccc12)C(=O)O (configuration not stated)
selectivity ratio [1]: 203

Compound: O=C(CCC(CCC(=O)NC(Cc1c(-c2cc(C(=O)O)cc(C(=O)O)c2)[nH]c2c(-c3cc(C(=O)O)cc(C(=O)O)c3)cccc12)C(=O)O)(CCC(=O)NC(Cc1c(-c2cc(C(=O)O)cc(C(=O)O)c2)[nH]c2c(-c3cc(C(=O)O)cc(C(=O)O)c3)cccc12)C(=O)O)[N+](=O)[O-])NC(Cc1c(-c2cc(C(=O)O)cc(C(=O)O)c2)[nH]c2c(-c3cc(C(=O)O)cc(C(=O)O)c3)cccc12)C(=O)O (configuration not stated)
EC50 [2]: 0.07 µM | CC50 at 120 h [3]: > 100 µM | EC50 [4]: 0.2 µM | EC50 [5]: 0.04 µM | CC50 at 72 h [6]: > 100 µM | selectivity ratio [1]: 526

Compound: O=C(CCOCC(COCCC(=O)NC(Cc1c[nH]c2c(-c3cccc(C(=O)O)c3)cccc12)C(=O)O)(COCCC(=O)NC(Cc1c[nH]c2c(-c3cccc(C(=O)O)c3)cccc12)C(=O)O)COCCC(=O)NC(Cc1c[nH]c2c(-c3cccc(C(=O)O)c3)cccc12)C(=O)O)NC(Cc1c[nH]c2c(-c3cccc(C(=O)O)c3)cccc12)C(=O)O (configuration not stated)
selectivity ratio [1]: 20

Compound: O=C(CCC(CCC(=O)N[C@H](Cc1c[nH]c2ccccc12)C(=O)O)(CCC(=O)N[C@H](Cc1c[nH]c2ccccc12)C(=O)O)NC(=O)CCOCC(COCCC(=O)NC(CCC(=O)N[C@H](Cc1c[nH]c2ccccc12)C(=O)O)(CCC(=O)N[C@H](Cc1c[nH]c2ccccc12)C(=O)O)CCC(=O)N[C@H](Cc1c[nH]c2ccccc12)C(=O)O)(COCCC(=O)NC(CCC(=O)N[C@H](Cc1c[nH]c2ccccc12)C(=O)O)(CCC(=O)N[C@H](Cc1c[nH]c2ccccc12)C(=O)O)CCC(=O)N[C@H](Cc1c[nH]c2ccccc12)C(=O)O)COCCC(=O)NC(CCC(=O)N[C@H](Cc1c[nH]c2ccccc12)C(=O)O)(CCC(=O)N[C@H](Cc1c[nH]c2ccccc12)C(=O)O)CCC(=O)N[C@H](Cc1c[nH]c2ccccc12)C(=O)O)N[C@H](Cc1c[nH]c2ccccc12)C(=O)O
EC50 [9]: 4.7 µM | EC50 [4]: 0.3 µM | CC50 at 72 h [6]: 24.9 µM | EC50 [10]: 2 µM | EC50 [11]: 8.9 µM

inhibition [12]: 50% | IC50 [13]: > 100 µM | IC50 [14]: > 100 µM | IC50 [15]: > 100 µM | IC50 [16]: > 100 µM
Compound: O=C(CCOCC(COCCC(=O)NC(Cc1c(-c2cc(C(=O)O)cc(C(=O)O)c2)[nH]c2ccccc12)C(=O)O)(COCCC(=O)NC(Cc1c(-c2cc(C(=O)O)cc(C(=O)O)c2)[nH]c2ccccc12)C(=O)O)COCCC(=O)NC(Cc1c(-c2cc(C(=O)O)cc(C(=O)O)c2)[nH]c2ccccc12)C(=O)O)NC(Cc1c(-c2cc(C(=O)O)cc(C(=O)O)c2)[nH]c2ccccc12)C(=O)O (configuration not stated)

Compound: O=C(CCC(CCC(=O)NC(Cc1c[nH]c2c(-c3cccc(C(=O)O)c3)cccc12)C(=O)O)(CCC(=O)NC(Cc1c[nH]c2c(-c3cccc(C(=O)O)c3)cccc12)C(=O)O)[N+](=O)[O-])NC(Cc1c[nH]c2c(-c3cccc(C(=O)O)c3)cccc12)C(=O)O (configuration not stated)
selectivity ratio [1]: 1

Compound: O=C(CCOCC(COCCC(=O)NC(Cc1c(-c2ccc(C(=O)O)cc2)[nH]c2c(-c3ccc(C(=O)O)cc3)cccc12)C(=O)O)(COCCC(=O)NC(Cc1c(-c2ccc(C(=O)O)cc2)[nH]c2c(-c3ccc(C(=O)O)cc3)cccc12)C(=O)O)COCCC(=O)NC(Cc1c(-c2ccc(C(=O)O)cc2)[nH]c2c(-c3ccc(C(=O)O)cc3)cccc12)C(=O)O)NC(Cc1c(-c2ccc(C(=O)O)cc2)[nH]c2c(-c3ccc(C(=O)O)cc3)cccc12)C(=O)O (configuration not stated)
selectivity ratio [1]: 667

Compound: O=C(CCOCC(COCCC(=O)NC(Cc1c(-c2cc(C(=O)O)cc(C(=O)O)c2)[nH]c2c(-c3cc(C(=O)O)cc(C(=O)O)c3)cccc12)C(=O)O)(COCCC(=O)NC(Cc1c(-c2cc(C(=O)O)cc(C(=O)O)c2)[nH]c2c(-c3cc(C(=O)O)cc(C(=O)O)c3)cccc12)C(=O)O)COCCC(=O)NC(Cc1c(-c2cc(C(=O)O)cc(C(=O)O)c2)[nH]c2c(-c3cc(C(=O)O)cc(C(=O)O)c3)cccc12)C(=O)O)NC(Cc1c(-c2cc(C(=O)O)cc(C(=O)O)c2)[nH]c2c(-c3cc(C(=O)O)cc(C(=O)O)c3)cccc12)C(=O)O (configuration not stated)
EC50 [17]: > 50 µM | EC50 [18]: > 50 µM | Ratio [19]: 6 | IC50 [13]: > 100 µM | fold change (FC) [20]: 16 | inhibition [21]: 50% | selectivity ratio [1]: 2500 | IC50 [16]: > 100 µM | Ratio EC50 [22]: 3.5 | ka [23]: 3.34 10^3/M/s
